# ZTA DNA inh = counter-screen for EBNA-1 inhibitors: inhibitors of Epstein-Barr virus ZTA. P03206. ZTA-DNA binding, fluorescence polarization. inhibition, % at 11 µM. 320,000 tested, 0.15% active. AID 2234; in the data active = inhibition above about 33%
# Target sequence (P03206 whole entry, looked up): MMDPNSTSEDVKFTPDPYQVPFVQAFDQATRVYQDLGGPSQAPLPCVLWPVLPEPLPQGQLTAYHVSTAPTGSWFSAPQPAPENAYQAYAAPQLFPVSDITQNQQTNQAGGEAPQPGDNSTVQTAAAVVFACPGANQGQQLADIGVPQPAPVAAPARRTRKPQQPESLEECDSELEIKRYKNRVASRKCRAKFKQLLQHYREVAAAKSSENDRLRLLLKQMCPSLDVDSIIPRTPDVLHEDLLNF
# NS3 helicase inh = inhibitors of HCV NS3 helicase, primary screen, biochemical, Cy5 molecular beacon fluorescence. Hepatitis C virus NS3 helicase. NS3 helicase DNA unwinding. inhibition, % at 10.9 µM. 290,000 tested, 0.56% active. AID 1800, 2009;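 active = inhibition above the mean of all tested compounds plus 3 SD, set per campaign, cut at about 35% in these data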;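 note: 0% = DMSO wells and 100% = thioflavine S control wells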
#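 Material: hepatitis C virus NS3 helicase domain fragment enzyme; measured by: Cy5 fluorescence, 0 and 60 min reads; control set: DMSO and thioflavine S; incubation: 60 min unwinding reaction at 25 °C after ATP addition; read-out basis: % inhibition from 60/0 min fluorescence ratio, DMSO 0%, thioflavine S 100%; repeats: singlicate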
# EBNA-1 inhibitor = EBNA-1 DNA-binding inhibitors, primary screen, biochemical, fluorescence polarization; 300,000 tested, 0.34% active; inhibition, % at 14.8 µM; AID 1950, 2009; in the data active = inhibition above about 28%
# ALR inh = inhibitors of human ALR sulfhydryl oxidase, primary screen, biochemical, H2O2 detection, HRP-luminol luminescence, single point | inhibition, % (test concentration not listed) | 290,000 tested, 3.8% active | purified ALR, DTT oxidation;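 active = mean replicate inhibition above about 79%, with every replicate also reaching it, limit read from the data; inconclusive = only one of the two criteria met; inactive = mean below limit and not every replicate reaching it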
# Target sequence (P55789 whole entry, looked up): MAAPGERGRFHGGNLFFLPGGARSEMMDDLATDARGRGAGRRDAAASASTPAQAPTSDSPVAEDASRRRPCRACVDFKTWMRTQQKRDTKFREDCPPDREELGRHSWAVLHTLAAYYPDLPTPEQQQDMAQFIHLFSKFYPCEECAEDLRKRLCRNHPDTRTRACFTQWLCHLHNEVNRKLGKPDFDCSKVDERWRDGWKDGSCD
# PfM18AAP inh = PfM18AAP inhibitors, malaria aminopeptidase, primary screen, biochemical, QFRET, recombinant enzyme; M18 aspartyl aminopeptidase (Plasmodium falciparum 3D7); inhibition, % at 7.35 µM; 290,000 tested, 1.2% active; AID 1822, 2009; H-Glu-NHMec fluorogenic cleavage;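 active = inhibition above the campaign mean inhibition over all tested compounds plus 3 SD, cut at about 28% in these data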;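 note: 0% = plate median of test compound wells and 100% = 2 mM ZnCl2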
# core dimer inh = inhibitors of HCV core protein dimerization, primary screen, biochemical, TR-FRET, high-throughput; TR-FRET GST/Flag-core106 dimerization, 1536-well; inhibition, % at 5 µM; 300,000 tested, 0.33% active; AID 1899, 2009;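 active = inhibition above the mean of all tested compounds plus 3 SD, set per screening campaign, cut at about 45% in these data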
#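 assay system = GST-tagged and Flag-tagged HCV core protein residues 1-106 | controls = unlabelled core106 and no-GST-core106 wells | incubation = compound-protein-antibody incubation 4 h at 22.5 °C | probe or stimulus = Eu donor and XL665 acceptor anti-tag antibodies | read-out = % inhibition based on acceptor/donor emission ratio | signal = TR-FRET 671 and 617 nm emission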
# * marks the source's active call; other numbers are inactive results; ? = inconclusive; . = not tested or not shown. In the library only some 5.2% were active in any assay of this set; here they are far more common.
SMILES,ZTA DNA inh,NS3 helicase inh,EBNA-1 inhibitor,ALR inh,PfM18AAP inh,core dimer inh
Cc1ccc(C(c2c(O)nc3n(c2=O)CCS3)c2c(O)nc3n(c2=O)CCS3)cc1,-2,9,9,97*,-4,2
COCCn1c(SC(C(=O)Nc2cc(C)ccc2OC)c2ccccc2)nnc1-c1ccc(Cl)cc1 (stereo not drawn),10,-7,-1,99*,0,11
CC(C)c1ccc(NC2CCCN(C(=O)c3cccs3)C2)cc1 (stereo not drawn),-31,-6,-13,99*,4,4
Cc1ccc(NC(=O)CCCSc2ccccc2)cc1S(=O)(=O)N1CCOCC1,16,3,6,.,-8,2
COc1ccc(N(CC(=O)Nc2ccc(Cc3ccncc3)cc2)S(=O)(=O)c2ccccc2)cc1,11,-9,-4,.,1,14
O=C(O)CCN1c2ccccc2Sc2ccccc21,.,8,.,82*,8,.
CCCc1cc(SCC(=O)Nc2c(C)n(C)n(-c3ccccc3)c2=O)n2c(nc3ccccc32)c1C#N,-20,14,-15,98*,21,12
N#Cc1c(NC(=O)CCC(=O)O)sc2c1CCCCC2,7,4,2,4,31*,2
Cn1nccc1C(=O)Oc1ccc(/C=N/NC(=O)c2ccccc2O)cc1,17,-12,7,93*,9,-7
CCOc1ccc(Br)cc1S(=O)(=O)Nc1ncn[nH]1,-1,6,-8,-4,1,-21
COC(C(=O)Nc1ccnn1C1CCN(Cc2ccccn2)CC1)c1ccccc1 (stereo not drawn),-8,-7,-5,-9,7,-3
O=C1CSC(c2ccccn2)N1c1ccccc1 (stereo not drawn),3,5,-3,99*,0,2
CC(Oc1ccccc1)C(=O)N1CCN=C1SCc1ccc(F)cc1 (stereo not drawn),3,0,-10,96*,-9,4
O=C1c2sc3nc4n(c(=O)c3c2CCC1Br)CCCCC4 (stereo not drawn),-18,1,-8,82*,5,-8
CCc1ccc(C(C(=O)NC2CCCCC2)N(C(=O)c2csnn2)C2CC2)cc1 (stereo not drawn),-9,0,-12,1,0,7
CC(C)n1c(-c2ccc(N(C)C)cc2)nc2ccccc21,-13,-2,-2,?,5,4
COc1ccc(N/C=C2\CCc3ccccc3C2=O)cc1,-1,16,-10,42,37*,-6
O=C(Cc1cccs1)NNC(=S)NC(=O)c1ccccc1,5,2,-3,98*,35*,-2
O=C(O)c1ccccc1N/N=C/c1cc(Br)cc(Br)c1O,-6,13,12,11,6,11
Nc1ccc(S(=O)(=O)NNC(=O)C(=O)NNc2ccccn2)cc1,6,-2,11,99*,9,7
COc1cc(/C=N/Nc2nc3ccccc3[nH]2)ccc1O,-23,-9,3,100*,11,-49
COc1cc(/C=N/Nc2nn3cnnc3c3ccccc23)ccc1O,4,2,11,4,5,-5
CCOC(=O)C(CC(=O)O)=C(c1ccccc1)c1ccccc1,6,-4,-16,-4,4,-6
Cc1nc2ccc(NC(=O)c3ccco3)cc2nc1C,-2,16,-21,99*,-11,-2
COc1ccc(OC)c(C(=O)N2CCCC(Nc3ccc(F)cc3)C2)c1 (stereo not drawn),2,-2,2,94*,3,-2
CC(=O)N1CCN(c2ccc(NCc3ccc(C)s3)cc2)CC1,10,14,-2,99*,-2,-6
COC(=O)C(OC(=O)c1ccccc1)C(C)Br (stereo not drawn),-13,.,.,0,.,.

# Screening data as filed in PubChem BioAssay.
